Calls of active or inactive are those of the source. The calls are words filed in the database; no cut-off is given here.
Legend:
[1] = molecular target: T1, Tyrosine-protein phosphatase non-receptor type 1 (Homo sapiens, UniProt P18031); assay: Reversible inhibition of recombinant full length PTP1B (unknown origin) assessed as p-nitrophenyl phosphate conversion to p-nitrophenol after 10 mins by spectrophotometric analysis
T1 sequence (P18031 whole entry): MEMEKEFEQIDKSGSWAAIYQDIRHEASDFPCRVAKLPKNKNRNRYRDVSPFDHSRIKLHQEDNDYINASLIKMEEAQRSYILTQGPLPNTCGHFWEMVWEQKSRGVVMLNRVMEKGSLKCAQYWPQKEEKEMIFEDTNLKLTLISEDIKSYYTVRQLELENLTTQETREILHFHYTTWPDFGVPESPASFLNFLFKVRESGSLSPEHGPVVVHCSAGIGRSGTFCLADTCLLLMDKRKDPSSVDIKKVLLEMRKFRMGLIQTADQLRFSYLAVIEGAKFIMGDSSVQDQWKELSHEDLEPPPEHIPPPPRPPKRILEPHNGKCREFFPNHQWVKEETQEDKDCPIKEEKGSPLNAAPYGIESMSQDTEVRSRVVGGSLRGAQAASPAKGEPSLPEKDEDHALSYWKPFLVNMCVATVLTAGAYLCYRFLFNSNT
Summary of the method: (§1)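 Recombinant full-length PTP1B (5 nM final) in 50 mM Bis-Tris pH 7.2, 100 mM NaCl, 1 mM DTT, 2 mM EDTA, 1 vol % DMSO, 2 mM p-nitrophenyl phosphate plus inhibitor. Mixture preincubated 5 min at 37 C, started by adding enzyme. p-Nitrophenol release followed. IC50 taken from dose-response curve as 50% activity loss after 10 min.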

[2] = molecular target: T2, Tyrosine-protein phosphatase non-receptor type 2 (Homo sapiens) (UniProt P17706); assay: Inhibition of TCPTP (unknown origin) assessed as p-nitrophenyl phosphate conversion to p-nitrophenol by spectrophotometric analysis; details: TDE = time-dependent effect
T2 sequence (whole entry): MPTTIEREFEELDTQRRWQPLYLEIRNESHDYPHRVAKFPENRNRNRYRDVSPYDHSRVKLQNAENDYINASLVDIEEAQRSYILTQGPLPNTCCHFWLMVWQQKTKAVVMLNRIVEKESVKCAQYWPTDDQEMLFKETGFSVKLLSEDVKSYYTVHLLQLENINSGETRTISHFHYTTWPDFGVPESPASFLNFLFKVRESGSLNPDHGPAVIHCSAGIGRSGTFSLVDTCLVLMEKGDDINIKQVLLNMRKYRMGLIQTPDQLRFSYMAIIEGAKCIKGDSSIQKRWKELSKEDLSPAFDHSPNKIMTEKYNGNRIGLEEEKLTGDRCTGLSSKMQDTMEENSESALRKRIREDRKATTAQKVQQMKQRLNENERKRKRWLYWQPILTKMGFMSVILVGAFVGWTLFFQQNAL

[3] = molecular target: T3, Tyrosine-protein phosphatase non-receptor type 1 (Homo sapiens) (UniProt P18031); assay: Inhibition of recombinant full length PTP1B (unknown origin) assessed as p-nitrophenyl phosphate conversion to p-nitrophenol by spectrophotometric analysis; details: TDE = time-dependent effect; summary of the method: as §1
T3 sequence (whole entry): T1 sequence (P18031 whole entry)

[4] = species: Homo sapiens; assay: Selectivity ratio of IC50 for CD45 (unknown origin) to IC50 for recombinant full length PTP1B (unknown origin)
[5] = species: Homo sapiens; assay: Selectivity ratio of IC50 for TCPTP (unknown origin) to IC50 for recombinant full length PTP1B (unknown origin)
[6] = molecular target: Receptor-type tyrosine-protein phosphatase F (Homo sapiens, UniProt P10586); assay: Inhibition of LAR (unknown origin) assessed as p-nitrophenyl phosphate conversion to p-nitrophenol after 10 mins by spectrophotometric analysis
Receptor-type tyrosine-protein phosphatase F, sequence (P10586 whole entry): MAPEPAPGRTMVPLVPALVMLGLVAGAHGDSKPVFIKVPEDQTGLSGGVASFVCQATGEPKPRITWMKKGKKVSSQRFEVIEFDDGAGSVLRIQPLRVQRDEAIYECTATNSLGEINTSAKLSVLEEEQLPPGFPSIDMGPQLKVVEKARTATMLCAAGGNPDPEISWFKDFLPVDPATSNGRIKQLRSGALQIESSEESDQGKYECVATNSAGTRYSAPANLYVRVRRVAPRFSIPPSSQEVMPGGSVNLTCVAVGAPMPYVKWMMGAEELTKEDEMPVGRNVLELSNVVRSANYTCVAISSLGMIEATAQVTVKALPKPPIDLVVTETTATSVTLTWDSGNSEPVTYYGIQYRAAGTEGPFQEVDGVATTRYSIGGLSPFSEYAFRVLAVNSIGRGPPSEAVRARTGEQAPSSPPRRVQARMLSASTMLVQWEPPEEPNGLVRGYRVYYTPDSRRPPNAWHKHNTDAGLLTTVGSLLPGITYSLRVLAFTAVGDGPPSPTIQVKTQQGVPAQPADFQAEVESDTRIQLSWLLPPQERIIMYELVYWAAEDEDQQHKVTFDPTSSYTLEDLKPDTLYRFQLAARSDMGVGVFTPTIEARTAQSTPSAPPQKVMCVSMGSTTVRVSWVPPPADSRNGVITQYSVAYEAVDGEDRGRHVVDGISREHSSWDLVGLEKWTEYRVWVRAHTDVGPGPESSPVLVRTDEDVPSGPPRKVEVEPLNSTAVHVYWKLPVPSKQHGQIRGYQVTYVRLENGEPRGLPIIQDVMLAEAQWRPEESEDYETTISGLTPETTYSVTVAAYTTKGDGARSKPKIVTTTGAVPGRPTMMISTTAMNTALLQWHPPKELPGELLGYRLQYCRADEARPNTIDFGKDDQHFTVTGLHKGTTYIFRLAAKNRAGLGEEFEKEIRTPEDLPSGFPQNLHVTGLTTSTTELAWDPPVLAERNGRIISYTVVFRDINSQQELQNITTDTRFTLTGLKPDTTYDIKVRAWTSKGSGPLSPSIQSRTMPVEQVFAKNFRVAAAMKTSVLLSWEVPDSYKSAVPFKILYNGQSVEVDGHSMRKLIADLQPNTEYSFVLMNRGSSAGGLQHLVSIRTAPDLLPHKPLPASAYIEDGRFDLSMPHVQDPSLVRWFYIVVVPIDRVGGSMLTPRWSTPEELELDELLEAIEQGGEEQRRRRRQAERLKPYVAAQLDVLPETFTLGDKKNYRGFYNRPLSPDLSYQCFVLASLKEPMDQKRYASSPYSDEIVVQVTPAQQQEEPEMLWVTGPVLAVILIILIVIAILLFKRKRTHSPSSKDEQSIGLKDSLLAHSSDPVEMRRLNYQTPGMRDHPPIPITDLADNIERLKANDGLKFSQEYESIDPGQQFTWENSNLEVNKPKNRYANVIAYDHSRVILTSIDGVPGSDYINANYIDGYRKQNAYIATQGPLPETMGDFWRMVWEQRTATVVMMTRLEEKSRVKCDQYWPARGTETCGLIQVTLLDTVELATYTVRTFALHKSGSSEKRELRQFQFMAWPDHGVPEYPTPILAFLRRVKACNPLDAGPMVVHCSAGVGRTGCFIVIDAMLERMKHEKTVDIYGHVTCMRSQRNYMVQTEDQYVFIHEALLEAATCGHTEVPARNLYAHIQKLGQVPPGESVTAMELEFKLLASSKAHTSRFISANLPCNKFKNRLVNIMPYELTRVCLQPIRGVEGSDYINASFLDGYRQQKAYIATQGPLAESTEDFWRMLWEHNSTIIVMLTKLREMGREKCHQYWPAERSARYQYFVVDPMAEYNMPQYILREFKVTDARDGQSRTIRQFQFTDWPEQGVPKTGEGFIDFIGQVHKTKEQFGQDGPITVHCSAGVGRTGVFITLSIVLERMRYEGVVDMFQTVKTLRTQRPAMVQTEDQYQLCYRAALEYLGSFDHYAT
Summary of the method: (§2)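 p-Nitrophenyl phosphate substrate at 2 mM for TC-PTP and LAR, 1 mM for PTPbeta, 5 mM for CD45, 7 mM for SHP2. p-Nitrophenol release followed. IC50 read from dose-dependent curve as the concentration giving 50% activity after 10 min incubation.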

[7] = molecular target: T4, Tyrosine-protein phosphatase non-receptor type 11 (Homo sapiens, UniProt Q06124); assay: Inhibition of SHP2 (unknown origin) assessed as p-nitrophenyl phosphate conversion to p-nitrophenol after 10 mins by spectrophotometric analysis; summary of the method: as §2
T4 sequence (Q06124 whole entry): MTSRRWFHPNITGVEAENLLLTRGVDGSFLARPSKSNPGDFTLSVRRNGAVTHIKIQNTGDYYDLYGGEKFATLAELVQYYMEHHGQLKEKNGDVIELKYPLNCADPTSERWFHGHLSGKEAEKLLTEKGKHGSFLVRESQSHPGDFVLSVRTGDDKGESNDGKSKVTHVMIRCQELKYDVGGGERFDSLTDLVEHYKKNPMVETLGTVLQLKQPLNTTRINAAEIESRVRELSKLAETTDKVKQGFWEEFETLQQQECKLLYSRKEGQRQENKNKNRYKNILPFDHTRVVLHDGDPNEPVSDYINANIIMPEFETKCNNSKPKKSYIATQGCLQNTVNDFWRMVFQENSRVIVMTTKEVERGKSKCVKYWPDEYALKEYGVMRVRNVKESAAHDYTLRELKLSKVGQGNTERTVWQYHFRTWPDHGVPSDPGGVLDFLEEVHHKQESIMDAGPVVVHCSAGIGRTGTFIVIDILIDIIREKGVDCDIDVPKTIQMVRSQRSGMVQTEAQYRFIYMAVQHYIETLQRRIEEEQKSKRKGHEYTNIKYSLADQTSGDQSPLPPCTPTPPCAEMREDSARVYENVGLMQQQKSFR

[8] = molecular target: T5, Receptor-type tyrosine-protein phosphatase C (Homo sapiens, UniProt P08575); assay: Inhibition of CD45 (unknown origin) assessed as p-nitrophenyl phosphate conversion to p-nitrophenol after 10 mins by spectrophotometric analysis; summary of the method: as §2
T5 sequence (P08575 whole entry): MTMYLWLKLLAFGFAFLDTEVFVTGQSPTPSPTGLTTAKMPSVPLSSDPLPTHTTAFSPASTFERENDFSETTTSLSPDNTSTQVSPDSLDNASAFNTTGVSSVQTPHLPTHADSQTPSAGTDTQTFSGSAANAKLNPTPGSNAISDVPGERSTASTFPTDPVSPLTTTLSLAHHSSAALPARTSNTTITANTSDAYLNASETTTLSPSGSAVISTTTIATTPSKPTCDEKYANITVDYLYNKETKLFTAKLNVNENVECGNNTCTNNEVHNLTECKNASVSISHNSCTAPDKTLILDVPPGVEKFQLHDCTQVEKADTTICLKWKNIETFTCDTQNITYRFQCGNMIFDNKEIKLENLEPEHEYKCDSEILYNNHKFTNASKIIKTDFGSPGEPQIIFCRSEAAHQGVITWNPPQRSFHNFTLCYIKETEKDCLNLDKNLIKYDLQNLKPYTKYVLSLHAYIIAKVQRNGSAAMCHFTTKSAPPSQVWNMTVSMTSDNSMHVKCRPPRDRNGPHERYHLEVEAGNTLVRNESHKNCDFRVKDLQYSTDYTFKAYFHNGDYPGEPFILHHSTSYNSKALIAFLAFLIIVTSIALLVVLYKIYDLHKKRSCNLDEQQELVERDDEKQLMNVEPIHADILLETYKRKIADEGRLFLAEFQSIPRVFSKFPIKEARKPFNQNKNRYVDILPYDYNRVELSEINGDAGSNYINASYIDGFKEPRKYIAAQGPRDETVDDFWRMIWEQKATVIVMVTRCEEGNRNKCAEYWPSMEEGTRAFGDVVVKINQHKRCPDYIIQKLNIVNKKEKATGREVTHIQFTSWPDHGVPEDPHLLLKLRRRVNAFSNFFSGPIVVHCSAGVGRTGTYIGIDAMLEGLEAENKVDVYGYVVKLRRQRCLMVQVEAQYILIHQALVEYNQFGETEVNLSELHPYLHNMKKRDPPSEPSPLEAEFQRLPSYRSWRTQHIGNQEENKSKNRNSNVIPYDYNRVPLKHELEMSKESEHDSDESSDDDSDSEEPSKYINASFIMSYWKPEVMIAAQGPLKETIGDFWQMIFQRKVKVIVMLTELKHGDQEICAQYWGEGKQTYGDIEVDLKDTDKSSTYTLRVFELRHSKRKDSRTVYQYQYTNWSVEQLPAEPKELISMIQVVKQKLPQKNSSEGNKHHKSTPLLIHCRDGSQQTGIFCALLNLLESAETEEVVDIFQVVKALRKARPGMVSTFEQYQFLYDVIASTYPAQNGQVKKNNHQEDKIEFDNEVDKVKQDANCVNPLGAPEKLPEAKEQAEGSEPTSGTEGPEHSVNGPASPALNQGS

[9] = molecular target: Receptor-type tyrosine-protein phosphatase beta (Homo sapiens, UniProt P23467); assay: Inhibition of PTPbeta (unknown origin) assessed as p-nitrophenyl phosphate conversion to p-nitrophenol after 10 mins by spectrophotometric analysis; summary of the method: as §2
Receptor-type tyrosine-protein phosphatase beta, sequence (P23467 whole entry): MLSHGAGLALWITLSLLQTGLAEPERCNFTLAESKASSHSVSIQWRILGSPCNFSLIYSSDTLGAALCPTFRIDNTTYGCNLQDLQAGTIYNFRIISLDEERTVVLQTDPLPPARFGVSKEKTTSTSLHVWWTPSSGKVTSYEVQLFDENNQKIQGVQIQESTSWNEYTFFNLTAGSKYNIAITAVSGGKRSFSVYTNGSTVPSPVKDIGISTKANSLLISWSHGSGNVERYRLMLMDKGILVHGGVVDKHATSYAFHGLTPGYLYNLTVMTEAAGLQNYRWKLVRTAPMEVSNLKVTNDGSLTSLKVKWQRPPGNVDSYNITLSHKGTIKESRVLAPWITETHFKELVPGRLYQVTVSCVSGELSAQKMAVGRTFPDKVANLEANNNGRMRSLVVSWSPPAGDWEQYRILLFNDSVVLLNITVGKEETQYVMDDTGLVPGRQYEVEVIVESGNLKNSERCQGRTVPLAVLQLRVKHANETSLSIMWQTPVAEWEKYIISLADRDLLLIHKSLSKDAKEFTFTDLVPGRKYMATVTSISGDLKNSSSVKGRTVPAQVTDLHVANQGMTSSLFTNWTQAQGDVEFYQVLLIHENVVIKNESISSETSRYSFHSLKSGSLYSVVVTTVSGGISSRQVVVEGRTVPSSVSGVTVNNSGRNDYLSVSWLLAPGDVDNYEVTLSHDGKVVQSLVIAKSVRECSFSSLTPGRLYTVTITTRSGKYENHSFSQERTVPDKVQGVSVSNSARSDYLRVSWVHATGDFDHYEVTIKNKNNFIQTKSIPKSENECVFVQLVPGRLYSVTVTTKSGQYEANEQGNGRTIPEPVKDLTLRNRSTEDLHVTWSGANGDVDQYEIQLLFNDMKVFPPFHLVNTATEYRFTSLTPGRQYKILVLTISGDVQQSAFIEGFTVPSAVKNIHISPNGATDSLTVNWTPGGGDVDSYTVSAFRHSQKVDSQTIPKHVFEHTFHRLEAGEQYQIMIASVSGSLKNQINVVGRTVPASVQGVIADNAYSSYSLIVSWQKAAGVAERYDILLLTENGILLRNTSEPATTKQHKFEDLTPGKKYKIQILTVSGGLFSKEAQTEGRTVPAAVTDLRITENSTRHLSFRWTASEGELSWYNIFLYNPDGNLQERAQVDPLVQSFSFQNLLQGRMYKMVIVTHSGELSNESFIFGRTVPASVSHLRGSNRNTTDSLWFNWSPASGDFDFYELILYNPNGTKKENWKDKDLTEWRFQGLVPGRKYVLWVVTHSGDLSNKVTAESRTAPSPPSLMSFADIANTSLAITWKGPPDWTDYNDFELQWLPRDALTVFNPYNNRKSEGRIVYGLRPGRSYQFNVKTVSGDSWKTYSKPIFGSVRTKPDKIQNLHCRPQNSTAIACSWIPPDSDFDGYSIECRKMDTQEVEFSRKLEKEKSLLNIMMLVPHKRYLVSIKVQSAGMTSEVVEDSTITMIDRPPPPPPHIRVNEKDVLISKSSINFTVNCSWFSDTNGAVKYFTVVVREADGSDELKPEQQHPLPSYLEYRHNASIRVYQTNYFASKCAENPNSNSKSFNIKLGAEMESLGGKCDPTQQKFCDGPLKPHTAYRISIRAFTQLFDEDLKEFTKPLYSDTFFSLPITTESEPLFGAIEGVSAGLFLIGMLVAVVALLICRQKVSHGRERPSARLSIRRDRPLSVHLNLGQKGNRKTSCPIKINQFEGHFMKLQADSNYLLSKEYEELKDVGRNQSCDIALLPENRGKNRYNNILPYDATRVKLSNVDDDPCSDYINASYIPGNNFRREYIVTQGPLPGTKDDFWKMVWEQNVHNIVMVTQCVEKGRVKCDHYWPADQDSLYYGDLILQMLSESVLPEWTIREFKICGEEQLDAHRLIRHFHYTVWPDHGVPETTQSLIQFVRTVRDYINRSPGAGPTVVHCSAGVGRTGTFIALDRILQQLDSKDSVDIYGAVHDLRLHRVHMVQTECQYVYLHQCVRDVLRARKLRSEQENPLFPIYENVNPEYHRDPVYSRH

[10] = molecular target: T6, Tyrosine-protein phosphatase non-receptor type 2 (Homo sapiens, UniProt P17706); assay: Inhibition of TCPTP (unknown origin) assessed as p-nitrophenyl phosphate conversion to p-nitrophenol after 10 mins by spectrophotometric analysis; summary of the method: as §2
T6 sequence (P17706 whole entry): T2 sequence (whole entry)

[11] = molecular target: T1, Tyrosine-protein phosphatase non-receptor type 1; assay: Inhibition of recombinant truncated PTP1B (unknown origin) using pTyr1146 as substrate assessed as inorganic phosphate level after 20 mins by spectrophotometric analysis
Summary of the method: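 Truncated recombinant PTP1B (40 nM) with 0.075 mM pTyr1146 in 50 mM Bis-Tris pH 7.2, 1.1 mM DTT, 0.1 M NaCl, 1 mM EDTA. Reaction started with enzyme, run 20 min at 37 C, stopped with malachite green, held 10 min at 37 C. Phosphate read at 620 nm against standard curve, corrected for no-enzyme, no-substrate and inhibitor blanks.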

[12] = molecular target: T1, Tyrosine-protein phosphatase non-receptor type 1; assay: Competitive inhibition of recombinant full length PTP1B (unknown origin) assessed as p-nitrophenyl phosphate conversion to p-nitrophenol by Lineweaver-Burk plot analysis
[13] = molecular target: T1, Tyrosine-protein phosphatase non-receptor type 1; assay: Inhibition of recombinant full length PTP1B (unknown origin) assessed as p-nitrophenyl phosphate conversion to p-nitrophenol after 10 mins by spectrophotometric analysis; summary of the method: as §1
[14] = molecular target: T3, Tyrosine-protein phosphatase non-receptor type 1 (Homo sapiens); details: 50 uM
[15] = molecular target: T3, Tyrosine-protein phosphatase non-receptor type 1 (Homo sapiens); assay: Inhibition of recombinant full length PTP1B (unknown origin) assessed as p-nitrophenyl phosphate conversion to p-nitrophenol up to 20 uM after 10 mins by spectrophotometric analysis; summary of the method: as §1

Row | Compound | Ki [1] [µM] | inhibition [2] | inhibition [3] | Ratio IC50 [4] | Ratio IC50 [5] | IC50 [6] [µM] | IC50 [7] [µM] | IC50 [8] [µM] | IC50 [9] [µM] | IC50 [10] [µM] | IC50 [11] [µM] | Ki [12] [µM] | IC50 [13] [µM] | inhibition [14] | inhibition [15]
1 | CCCOc1c2cccc1Cc1cc(C(P(=O)(O)O)P(=O)(O)O)cc(c1O)Cc1cccc(c1OCCC)Cc1cccc(c1O)C2 | 0.74 | tde | tde | 4 | 8 | > 100 | 1.8 | 5.7 | 13 | 9.3 | 3.7 | 0.98 | 1.2 | – | –
2 | CCCOc1c2cccc1Cc1cc(C(P(=O)(O)O)P(=O)(O)O)cc(c1O)Cc1cccc(c1OCCC)Cc1cc(C(P(=O)(O)O)P(=O)(O)O)cc(c1O)C2 | – | – | – | – | – | > 100 | 2.6 | 22 | – | 4.9 | 3.9 | – | 2.5 | – | –
3 | CCCOc1c2cccc1Cc1cccc(c1O)Cc1cccc(c1OCCC)Cc1cccc(c1O)C2 | – | – | – | – | – | – | – | – | – | – | – | – | – | – | inactive

Results, then the compound that gave them:

Row | Ki [1] [µM] | inhibition [2] | inhibition [3] | Ratio IC50 [4] | Ratio IC50 [5] | IC50 [6] [µM] | IC50 [7] [µM] | IC50 [8] [µM] | IC50 [9] [µM] | IC50 [10] [µM] | IC50 [11] [µM] | Ki [12] [µM] | IC50 [13] [µM] | inhibition [14] | inhibition [15] | Compound
4 | 0.68 | tde | tde | 4 | 14 | ≥ 100 | 3.4 | 8.4 | 18 | 27 | 4.1 | – | 1.9 | – | – | CCCOc1c2cccc1Cc1cc(C(O)(P(=O)(O)O)P(=O)(O)O)cc(c1O)Cc1cccc(c1OCCC)Cc1cccc(c1O)C2
5 | – | – | – | – | – | > 100 | 9.2 | 59 | 12 | 22 | 7.3 | – | 8.3 | – | – | CCCOc1c2cccc1Cc1cc(C(O)(P(=O)(O)O)P(=O)(O)O)cc(c1O)Cc1cccc(c1OCCC)Cc1cc(C(O)(P(=O)(O)O)P(=O)(O)O)cc(c1O)C2
6 | – | – | – | – | – | – | – | – | – | – | – | – | – | inactive | – | NCCCC(O)(P(=O)(O)O)P(=O)(O)O

From ChEMBL document CHEMBL2429736, “Calix[4]arene methylenebisphosphonic acids as inhibitors of protein tyrosine phosphatase 1B” (Bioorg Med Chem Lett, 2013)
